# Calls of active or inactive are those of the source. The calls are words filed in the database; no cut-off is given here.
# What was measured:
# Candida albicans [1] = experiment: Antifungal activity against Candida albicans ATCC 10231 assessed as fungal growth inhibition by double dilution method; format: functional
# Procedure, shortened: (§1)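 Broth microdilution after CLSI M27-A3/M38-A2 with minor changes. Single colony grown overnight in YPD at 35 °C, 200 rpm. Compound final range 0.06-31.3 µg/mL; incubated 48 h at 35 °C.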
# Candida albicans [2] = experiment: Antifungal activity against Candida albicans ATCC 64124 assessed as fungal growth inhibition by double dilution method; format: functional
# Procedure, shortened: (§2)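 Broth microdilution after CLSI M27-A3/M38-A2 with minor modifications. A single colony was grown overnight in YPD at 35 °C with shaking at 200 rpm. Cells were mixed 1:1 with compound (final 0.06-31.3 µg/mL, from DMSO stocks) and incubated 48 h at 35 °C.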
# Candida albicans [3] = experiment: Antifungal activity against itraconazole/fluconazole susceptible Candida albicans ATCC MYA-2876 assessed as fungal growth inhibition by double dilution method; format: functional; procedure, shortened: as §2
# Candida albicans [4] = experiment: Antifungal activity against itraconazole/fluconazole resistant Candida albicans ATCC 90819 assessed as fungal growth inhibition by double dilution method; format: functional; procedure, shortened: as §2
# Candida albicans [5] = experiment: Antifungal activity against itraconazole/fluconazole susceptible Candida albicans ATCC MYA-2310 assessed as fungal growth inhibition by double dilution method; format: functional; procedure, shortened: as §2
# Candida albicans [6] = experiment: Antifungal activity against itraconazole/fluconazole resistant Candida albicans ATCC MYA-1237 assessed as fungal growth inhibition by double dilution method; format: functional; procedure, shortened: as §2
# Candida albicans [7] = experiment: Antifungal activity against itraconazole/fluconazole resistant Candida albicans ATCC MYA-1003 assessed as fungal growth inhibition by double dilution method; format: functional; procedure, shortened: as §2
# Nakaseomyces glabratus [8] = experiment: Antifungal activity against Candida glabrata ATCC 2001 assessed as fungal growth inhibition by double dilution method; format: functional; procedure, shortened: as §1
# Pichia kudriavzevii [9] = experiment: Antifungal activity against Pichia kudriavzevii ATCC 6258 assessed as fungal growth inhibition by double dilution method; format: functional; procedure, shortened: as §1
# Nakaseomyces glabratus [10] = experiment: Antifungal activity against Candida glabrata ATCC 22019 assessed as fungal growth inhibition by double dilution method; format: functional; procedure, shortened: as §1
# [Candida] auris [11] = Antifungal activity against Candida auris AR Bank # 0384 assessed as fungal growth inhibition by double dilution method; format: functional; conditions: Candidozyma auris; procedure, shortened: as §1
# [Candida] auris [12] = Antifungal activity against Candida auris AR Bank # 0390 assessed as fungal growth inhibition by double dilution method; format: functional; conditions: Candidozyma auris; procedure, shortened: as §1
# Cryptococcus neoformans = experiment: Antifungal activity against Cryptococcus neoformans ATCC MYA-895 assessed as fungal growth inhibition by double dilution method; format: functional; procedure, shortened: as §1
# Aspergillus terreus = experiment: Antifungal activity against Aspergillus terreus ATCC MYA-3633 assessed as fungal growth inhibition by double dilution method; format: functional
# Aspergillus fumigatus [13] = experiment: Antifungal activity against Aspergillus fumigatus NRRL 163 assessed as fungal growth inhibition by double dilution method; format: functional
# Aspergillus flavus = experiment: Antifungal activity against Aspergillus flavus ATCC MYA-3631 assessed as fungal growth inhibition by double dilution method; format: functional
# Aspergillus nidulans = experiment: Antifungal activity against Aspergillus nidulans ATCC 38163 assessed as fungal growth inhibition by double dilution method; format: functional
# Aspergillus fumigatus [14] = experiment: Antifungal activity against Aspergillus fumigatus NRRL 5109 assessed as fungal growth inhibition by double dilution method; format: functional
# Aspergillus fumigatus [15] = experiment: Antifungal activity against Aspergillus fumigatus NRRL 6113 assessed as fungal growth inhibition by double dilution method; format: functional
# [Candida] auris [16] = Antifungal activity against Candida auris AR Bank # 381 assessed as fungal growth inhibition by double dilution method; format: functional; conditions: Candidozyma auris; procedure, shortened: as §1
# [Candida] auris [17] = Antifungal activity against Candida auris AR Bank # 382 assessed as fungal growth inhibition by double dilution method; format: functional; conditions: Candidozyma auris; procedure, shortened: as §1
# [Candida] auris [18] = Antifungal activity against Candida auris AR Bank # 383 assessed as fungal growth inhibition by double dilution method; format: functional; conditions: Candidozyma auris; procedure, shortened: as §1
# [Candida] auris [19] = Antifungal activity against Candida auris AR Bank # 384 assessed as fungal growth inhibition by double dilution method; format: functional; conditions: Candidozyma auris; procedure, shortened: as §1
# [Candida] auris [20] = Antifungal activity against Candida auris AR Bank # 385 assessed as fungal growth inhibition by double dilution method; format: functional; conditions: Candidozyma auris; procedure, shortened: as §1
# [Candida] auris [21] = Antifungal activity against Candida auris AR Bank # 386 assessed as fungal growth inhibition by double dilution method; format: functional; conditions: Candidozyma auris; procedure, shortened: as §1
# [Candida] auris [22] = Antifungal activity against Candida auris AR Bank # 387 assessed as fungal growth inhibition by double dilution method; format: functional; conditions: Candidozyma auris; procedure, shortened: as §1
# [Candida] auris [23] = Antifungal activity against Candida auris AR Bank # 388 assessed as fungal growth inhibition by double dilution method; format: functional; conditions: Candidozyma auris; procedure, shortened: as §1
# [Candida] auris [24] = Antifungal activity against Candida auris AR Bank # 389 assessed as fungal growth inhibition by double dilution method; format: functional; conditions: Candidozyma auris; procedure, shortened: as §1
# [Candida] auris [25] = Antifungal activity against Candida auris AR Bank # 390 assessed as fungal growth inhibition by double dilution method; format: functional; conditions: Candidozyma auris; procedure, shortened: as §1
# Candida duobushaemulonii [26] = experiment: Antifungal activity against Candida duobushaemulonii AR Bank # 391 assessed as fungal growth inhibition by double dilution method; format: functional; conditions: Candidozyma duobushaemuli; procedure, shortened: as §1
# Candida duobushaemulonii [27] = experiment: Antifungal activity against Candida duobushaemulonii AR Bank # 392 assessed as fungal growth inhibition by double dilution method; format: functional; conditions: Candidozyma duobushaemuli; procedure, shortened: as §1
# [Candida] haemuloni [28] = Antifungal activity against Candida haemulonii AR Bank # 393 assessed as fungal growth inhibition by double dilution method; format: functional; conditions: Candidozyma haemuli; procedure, shortened: as §1
# Candida duobushaemulonii [29] = experiment: Antifungal activity against Candida duobushaemulonii AR Bank # 394 assessed as fungal growth inhibition by double dilution method; format: functional; conditions: Candidozyma duobushaemuli; procedure, shortened: as §1
# [Candida] haemuloni [30] = Antifungal activity against Candida haemulonii AR Bank # 395 assessed as fungal growth inhibition by double dilution method; format: functional; conditions: Candidozyma haemuli; procedure, shortened: as §1
# Kodamaea ohmeri = experiment: Antifungal activity against Kodamaea ohmeri AR Bank # 396 assessed as fungal growth inhibition by double dilution method; format: functional; procedure, shortened: as §1
# Pichia kudriavzevii [31] = experiment: Antifungal activity against Pichia kudriavzevii AR Bank # 397 assessed as fungal growth inhibition by double dilution method; format: functional; procedure, shortened: as §1
# Clavispora lusitaniae = experiment: Antifungal activity against Clavispora lusitaniae AR Bank # 398 assessed as fungal growth inhibition by double dilution method; format: functional; procedure, shortened: as §1
# Saccharomyces cerevisiae [32] = experiment: Antifungal activity against Saccharomyces cerevisiae AR Bank # 399 assessed as fungal growth inhibition by double dilution method; format: functional; procedure, shortened: as §1
# Saccharomyces cerevisiae [33] = experiment: Antifungal activity against Saccharomyces cerevisiae AR Bank # 400 assessed as fungal growth inhibition by double dilution method; format: functional; procedure, shortened: as §1
# Candida albicans [34] = experiment: Antibiofilm activity against Candida albicans ATCC 10231 assessed as reduction in biofilm production at 1.96 to 3.9 microg/ml by biofilm formation assay; format: functional, organism-based; conditions: dose 1.96-3.9 µg/ml
Compound,MIC (Candida albicans [1]),MIC (Candida albicans [2]),MIC (Candida albicans [3]),MIC (Candida albicans [4]),MIC (Candida albicans [5]),MIC (Candida albicans [6]),MIC (Candida albicans [7]),MIC (Nakaseomyces glabratus [8]),MIC (Pichia kudriavzevii [9]),MIC (Nakaseomyces glabratus [10]),MIC ([Candida] auris [11]),MIC ([Candida] auris [12]),MIC (Cryptococcus neoformans),MIC (Aspergillus terreus),MIC (Aspergillus fumigatus [13]),MIC (Aspergillus flavus),MIC (Aspergillus nidulans),MIC (Aspergillus fumigatus [14]),MIC (Aspergillus fumigatus [15]),MIC ([Candida] auris [16]),other results
COc1ccc(NNC(=O)c2ccccn2)cc1,0.12 µg/mL,0.98 µg/mL,1.95 µg/mL,0.49 µg/mL,0.98 µg/mL,0.98 µg/mL,0.98 µg/mL,0.98 µg/mL,0.49 µg/mL,3.9 µg/mL,3.9 µg/mL,0.12 µg/mL,0.49 µg/mL,31.3 µg/mL,> 31.3 µg/mL,> 31.3 µg/mL,0.49 µg/mL,> 31.3 µg/mL,31.3 µg/mL,1.95 µg/mL,MIC ([Candida] auris [17]): 1.95 µg/mL; MIC ([Candida] auris [18]): 1.95 µg/mL; MIC ([Candida] auris [19]): 3.9 µg/mL; MIC ([Candida] auris [20]): 0.98 µg/mL; MIC ([Candida] auris [21]): 0.24 µg/mL; MIC ([Candida] auris [22]): 0.49 µg/mL; MIC ([Candida] auris [23]): 0.49 µg/mL; MIC ([Candida] auris [24]): 0.24 µg/mL; MIC ([Candida] auris [25]): 0.12 µg/mL; MIC (Candida duobushaemulonii [26]): 0.98 µg/mL; MIC (Candida duobushaemulonii [27]): 0.98 µg/mL; MIC ([Candida] haemuloni [28]): 0.49 µg/mL; MIC (Candida duobushaemulonii [29]): 0.98 µg/mL; MIC ([Candida] haemuloni [30]): 0.49 µg/mL; MIC (Kodamaea ohmeri): 0.49 µg/mL; MIC (Pichia kudriavzevii [31]): 0.49 µg/mL; MIC (Clavispora lusitaniae): 0.98 µg/mL; MIC (Saccharomyces cerevisiae [32]): 1.95 µg/mL; MIC (Saccharomyces cerevisiae [33]): 0.98 µg/mL; Activity (Candida albicans [34]): Active
O=C(NNc1ccc(Cl)cc1)c1ccccn1,0.12 µg/mL,0.98 µg/mL,1.95 µg/mL,0.24 µg/mL,0.98 µg/mL,0.98 µg/mL,0.98 µg/mL,1.95 µg/mL,1.95 µg/mL,3.9 µg/mL,1.95 µg/mL,1.95 µg/mL,0.49 µg/mL,3.9 µg/mL,> 31.3 µg/mL,31.3 µg/mL,0.49 µg/mL,7.8 µg/mL,15.6 µg/mL,1.95 µg/mL,MIC ([Candida] auris [17]): 3.9 µg/mL; MIC ([Candida] auris [18]): 1.95 µg/mL; MIC ([Candida] auris [19]): 1.95 µg/mL; MIC ([Candida] auris [20]): 1.95 µg/mL; MIC ([Candida] auris [21]): 0.98 µg/mL; MIC ([Candida] auris [22]): 1.95 µg/mL; MIC ([Candida] auris [23]): 1.95 µg/mL; MIC ([Candida] auris [24]): 0.98 µg/mL; MIC ([Candida] auris [25]): 1.95 µg/mL; MIC (Candida duobushaemulonii [26]): 0.98 µg/mL; MIC (Candida duobushaemulonii [27]): 0.98 µg/mL; MIC ([Candida] haemuloni [28]): 0.49 µg/mL; MIC (Candida duobushaemulonii [29]): 0.4 µg/mL; MIC ([Candida] haemuloni [30]): 0.12 µg/mL; MIC (Kodamaea ohmeri): 0.24 µg/mL; MIC (Pichia kudriavzevii [31]): 0.24 µg/mL; MIC (Clavispora lusitaniae): 0.98 µg/mL; MIC (Saccharomyces cerevisiae [32]): 0.98 µg/mL; MIC (Saccharomyces cerevisiae [33]): 0.98 µg/mL; Activity (Candida albicans [34]): Active
